Laboratory results from ChEMBL document CHEMBL1629542, “Epigallocatechin gallate inactivates clinical isolates of herpes simplex virus” (Antimicrob Agents Chemother, 2008).
Calls of active or inactive are those of the source. No cut-off for these calls is given here.

Columns and labels:
Human alphaherpesvirus 1 [1] = assay: Antiviral activity against Human herpesvirus 1 isolate P38 infected in African green monkey vero cells assessed as log reduction in viral titer at 50 uM; format: functional
How it was run: (§1)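 Laboratory HSV-1 F1 or patient-swab HSV-1 isolates were prepared as clarified Vero supernatants. They were incubated 1 h with a range of EGCG concentrations in RPMI 1640/1% FCS at pH 7.4. Titres were determined on Vero cells by 5-day CPE endpoint (Reed-Muench). IC99 was read graphically as 99% titre drop from untreated; mean ± SD, three experiments.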

Human alphaherpesvirus 1 [2] = assay: Antiviral activity against Human herpesvirus 1 isolate P32 infected in African green monkey vero cells assessed as log reduction in viral titer at 100 uM within 20 mins; format: functional
How it was run: (§2)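 In the time course, HSV-1 clinical isolates (clarified Vero supernatants) were exposed to 100 μM EGCG for varying times up to 60 min. Residual infectivity was then titrated on Vero cells by 5-day CPE endpoint with Reed-Muench calculation. Mean ± SD of three separate experiments.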

Human alphaherpesvirus 2 [3] = assay: Antiviral activity against Human herpesvirus 2 isolate P2 infected in African green monkey CV1 cells assessed as log reduction viral titer at 50 uM; format: functional, CV-1
How it was run: (§3)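 HSV-2 (clinical swab isolates or strain 333) was grown in CV-1 cells and used as clarified supernatant. Virus was exposed to graded EGCG for 1 h in RPMI 1640 with 1% FCS, pH 7.4. Tenfold dilutions were titrated on CV-1 cells, three wells each, 5 days at 37°C, scoring CPE. TCID50 was calculated by Reed-Muench. IC99 was read graphically as 99% titer drop from the zero-concentration titer. Mean of three experiments.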

Human alphaherpesvirus 2 [4] = assay: Antiviral activity against Human herpesvirus 2 isolate P11 infected in African green monkey CV1 cells assessed as log reduction in viral titer at 100 uM within 20 mins; format: functional, CV-1
How it was run: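 HSV-2 clinical isolates from clarified CV-1 supernatants were held with 100 μM EGCG for timed intervals, from 10 min onward. Surviving virus was titrated on CV-1 cells by 10-fold dilution and 5-day CPE scoring, with TCID50 by Reed-Muench. Values are mean ± SD, three experiments.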

Human alphaherpesvirus 1 [5] = assay: Antiviral activity against Human herpesvirus 1 F1 infected in African green monkey CV1 cells assessed as log reduction in viral titer at 100 uM; format: functional, CV-1
Human alphaherpesvirus 2 [6] = assay: Antiviral activity against Human herpesvirus 2 isolate P27 infected in African green monkey CV1 cells assessed as log reduction viral titer at 50 uM; format: functional, CV-1; how it was run: as §3
Human alphaherpesvirus 2 [7] = assay: Antiviral activity against Human herpesvirus 2 strain 333 strain 333 infected in African green monkey CV-1 cells; format: functional, cell-based; conditions: Human alphaherpesvirus 2, strain 333, CV-1; how it was run: as §3
Human alphaherpesvirus 1 [8] = assay: Antiviral activity against Human herpesvirus 1 isolate P25 infected in African green monkey vero cells assessed as log reduction in viral titer at 100 uM after 40 to 60 mins; format: functional; how it was run: as §2
Human alphaherpesvirus 1 [9] = assay: Antiviral activity against Human herpesvirus 1 isolate P42 infected in African green monkey vero cells assessed as log reduction in viral titer at 100 uM after 40 to 60 mins; format: functional; how it was run: as §2
Human alphaherpesvirus 2 [10] = assay: Antiviral activity against Human herpesvirus 2 strain 333 infected in African green monkey CV1 cells assessed as log reduction viral titer at 12.5 ug/ml; format: functional, CV-1; how it was run: as §3
Human alphaherpesvirus 1 [11] = assay: Antiviral activity against Human herpesvirus 1 isolate P25 infected in African green monkey vero cells assessed as reduction in viral titer; format: functional, organism-based; conditions: Human alphaherpesvirus 1, isolate P25, Vero; how it was run: as §1
Human alphaherpesvirus 1 [12] = assay: Antiviral activity against Human herpesvirus 1 isolate P38 infected in African green monkey vero cells assessed as reduction in viral titer at 100 uM; format: functional, organism-based; how it was run: as §1
Human alphaherpesvirus 2 [13] = assay: Antiviral activity against Human herpesvirus 2 isolate P22 infected in African green monkey CV1 cells assessed as log reduction in viral titer at 12.5 uM; format: functional, CV-1; how it was run: as §3
Human alphaherpesvirus 2 [14] = assay: Antiviral activity against Human herpesvirus 2 isolate P22 infected in African green monkey CV1 cells; format: functional, organism-based; conditions: Human alphaherpesvirus 2, isolate P22, CV-1; how it was run: as §3
Human alphaherpesvirus 1 [15] = assay: Antiviral activity against Human herpesvirus 1 F1 infected in African green monkey vero cells assessed as reduction in viral titer; format: functional, organism-based; conditions: Human alphaherpesvirus 1, F1, Vero; how it was run: as §1
Human alphaherpesvirus 1 [16] = assay: Binding affinity to Envelope glycoprotein B in Human herpesvirus 1 F1 assessed as macromolecular complex formation by SDS-PAGE
How it was run: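 Purified HSV-1 gB or gD (500 to 700 μg/ml) was incubated with EGCG (250 μg/ml; 545 μM) in 0.1 M potassium phosphate, pH 7.0, at 35°C for 24 h. Products were denatured at 50°C for 15 min in sample buffer and run on 6.5% SDS-PAGE. Bands were stained with Coomassie blue to detect higher-molecular-weight complexes.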

Human alphaherpesvirus 2 [17] = assay: Antiviral activity against Human herpesvirus 2 isolate P12 infected in African green monkey CV1 cells assessed as log reduction viral titer at 50 uM; format: functional, CV-1
How it was run: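 HSV-2 patient-swab isolates were grown as clarified CV-1 supernatants and incubated 1 h with a range of EGCG concentrations (RPMI 1640/1% FCS, pH 7.4). They were titrated on CV-1 cells from 10-fold dilutions by 5-day CPE at 37°C, with Reed-Muench TCID50. IC99 was derived graphically as 99% reduction from zero-drug titre; mean ± SD, three experiments.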

Human alphaherpesvirus 2 [18] = assay: Antiviral activity against Human herpesvirus 2 strain 333 infected in African green monkey CV1 cells assessed as log reduction in viral titer at 100 uM; format: functional, CV-1
How it was run: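 Lab strain HSV-2 333 was grown and titrated either in CV-1 cells or in Vero cells. Virus was incubated with 100 μM EGCG for 60 min, then titrated as tenfold dilutions for 5 days at 37°C with CPE scoring. Reed-Muench TCID50 of treated versus control virus gave the titer decrease. Mean of three experiments.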

Human alphaherpesvirus 1 [19] = assay: Antiviral activity against Human herpesvirus 1 isolate P56 infected in African green monkey vero cells assessed as reduction in viral titer at 100 uM; format: functional, organism-based; how it was run: as §1
Human alphaherpesvirus 1 [20] = assay: Antiviral activity against Human herpesvirus 1 F1 infected in African green monkey vero cells assessed as log reduction in viral titer at 100 uM; format: functional
How it was run: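 HSV-1 F1 was grown in Vero cells and the clarified supernatant was incubated with 100 μM EGCG for 60 min at 37°C in RPMI 1640/1% FCS, pH 7.4. Titre was then measured on Vero cells from 10-fold dilutions, three wells per dilution, over 5 days at 37°C by CPE. TCID50 was calculated by Reed-Muench; three separate experiments.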

Human alphaherpesvirus 1 [21] = assay: Antiviral activity against Human herpesvirus 1 isolate P15 infected in African green monkey vero cells assessed as log reduction in viral titer at 100 uM after 30 mins; format: functional; how it was run: as §2
Human alphaherpesvirus 1 [22] = assay: Antiviral activity against Human herpesvirus 1 isolate P32 infected in African green monkey vero cells assessed as reduction in viral titer; format: functional, organism-based; conditions: Human alphaherpesvirus 1, isolate P32, Vero; how it was run: as §1
Human alphaherpesvirus 2 [23] = assay: Antiviral activity against Human herpesvirus 2 isolate P47 infected in African green monkey CV1 cells assessed as log reduction viral titer at 50 uM; format: functional, CV-1; how it was run: as §3
Human alphaherpesvirus 1 [24] = assay: Antiviral activity against Human herpesvirus 1 isolate P56 infected in African green monkey vero cells assessed as log reduction in viral titer at 100 uM within 20 mins; format: functional; how it was run: as §2
Human alphaherpesvirus 2 [25] = assay: Antiviral activity against Human herpesvirus 2 isolate P2 infected in African green monkey CV1 cells assessed as log reduction in viral titer at 100 uM within 20 mins; format: functional, CV-1
How it was run: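 Time course: clarified CV-1 supernatant of HSV-2 (clinical isolates or strain 333) was exposed to 100 μM EGCG for increasing times. It was then titrated by tenfold dilution on CV-1 cells, three wells per dilution, for 5 days at 37°C with CPE read-out. Reed-Muench TCID50 was compared with the untreated titer. Mean of three separate experiments.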

O=C(O[C@@H]1Cc2c(O)cc(O)cc2O[C@@H]1c1cc(O)c(O)c(O)c1)c1cc(O)c(O)c(O)c1 [EPIGALOCATECHIN GALLATE]
FC (Human alphaherpesvirus 1 [1]): 2
FC (Human alphaherpesvirus 1 [2]): 3
FC (Human alphaherpesvirus 2 [3]): >4
FC (Human alphaherpesvirus 2 [4]): 3
FC (Human alphaherpesvirus 1 [5]): 3.5
FC (Human alphaherpesvirus 2 [6]): >4
IC99 (Human alphaherpesvirus 2 [7]): 25 µM
FC (Human alphaherpesvirus 1 [8]): 3
FC (Human alphaherpesvirus 1 [9]): 3
FC (Human alphaherpesvirus 2 [10]): 0.56
IC99 (Human alphaherpesvirus 1 [11]): 45.4 µM
Activity (Human alphaherpesvirus 1 [12]): Active
FC (Human alphaherpesvirus 2 [13]): >=2
IC99 (Human alphaherpesvirus 2 [14]): 12.5 µM
IC99 (Human alphaherpesvirus 1 [15]): 72.3 µM
Activity (Human alphaherpesvirus 1 [16]): Active
FC (Human alphaherpesvirus 2 [17]): >4
FC (Human alphaherpesvirus 2 [18]): 4
Activity (Human alphaherpesvirus 1 [19]): Active
FC (Human alphaherpesvirus 1 [20]): >=3
FC (Human alphaherpesvirus 1 [21]): 2
IC99 (Human alphaherpesvirus 1 [22]): 16 µM
FC (Human alphaherpesvirus 2 [23]): >4
FC (Human alphaherpesvirus 1 [24]): 3
FC (Human alphaherpesvirus 2 [25]): 3
